Assay results as given in ChEMBL document CHEMBL1134847, “Development of orally active nonpeptidic inhibitors of human neutrophil elastase” (J Med Chem, 2001).
pKi: −log10 of the molar value. ≈ marks a conversion by molar mass, not a printed value.

Columns and labels:
Cricetinae gen. sp. [1] = test: Inhibition of HNE-induced lung hemorrhage in hamsters after oral administration of 30 mg/kg followed by intratracheal instillation of HNE (10 U/lung); format: functional
In short: (§1)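 Hamsters (n = 6-10) were dosed orally 1 h before intratracheal instillation of HNE (10 U/lung). The read-out was inhibition of the HNE-induced lung hemorrhage.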

Cricetinae gen. sp. [2] = test: Inhibition of HNE-induced lung hemorrhage in hamsters after oral administration followed by intratracheal instillation of HNE (10 U/lung); format: functional; in short: as §1
Neutrophil elastase = molecular target: T1, Neutrophil elastase (Homo sapiens, UniProt P08246); test: Binding constant derived from inhibition of elastase catalyzed hydrolysis of synthetic substrate
T1 sequence (P08246 whole entry): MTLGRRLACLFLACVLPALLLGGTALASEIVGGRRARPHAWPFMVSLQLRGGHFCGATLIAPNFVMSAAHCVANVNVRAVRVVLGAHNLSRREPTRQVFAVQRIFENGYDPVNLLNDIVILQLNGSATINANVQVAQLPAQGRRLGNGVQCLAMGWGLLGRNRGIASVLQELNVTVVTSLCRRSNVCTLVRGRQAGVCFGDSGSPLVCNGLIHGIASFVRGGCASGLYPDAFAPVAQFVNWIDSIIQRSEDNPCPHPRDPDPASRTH

[3] = Solubility was determined at a pH of 1.2 using first fluid (JP13th); format: physicochemical; settings: pH 1.2
In short: (§2)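 Solubility was measured in μg/mL in four vehicles: JP13th first fluid (pH ca. 1.2), 1/14 M phosphate citrate buffer (pH ca. 4.0), physiological saline (pH ca. 5.5) and 1/14 M phosphate buffer (pH ca. 7.4).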

[4] = Solubility was determined at a pH of […] using 1/14 M phosphate buffer; format: physicochemical; settings: pH 7.4
[5] = Solubility was determined at a pH of 5.5 using physiological saline; format: physicochemical; settings: pH 5.5; in short: as §2
[6] = Pharmacokinetic parameter AUC was evaluated when a dose of 10 mg/kg is administered orally to a fasting rat; format: ADME, organism-based; set-up: dose 10 mg/kg, route oral; settings: in vivo, po
In short: (§3)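 Oral dosing as a suspension in 0.5% CMC; intravenous dosing as a solution in 35% HP-β-CD. Unchanged drug measured in plasma over 0–24 h after dosing. AUC is the integrated area under the concentration versus time curve. Oral bioavailability is taken from the […]. Mean ± SD, n = 4 (n = 3 for some i.v. groups).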

[7] = Maximum concentration of […] drug in plasma recorded in the period of 0-24 hr after administering orally a dose of 3 mg/kg to a fasting rat; format: ADME, organism-based; set-up: dose 3 mg/kg, route oral; settings: po
In short: (§4)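 Unchanged drug measured in plasma over 0–24 h after dosing. Cmax recorded over 0–24 h, with Tmax as the time of Cmax. Half-life determined over 6–24 h after dosing. Mean ± SD, n = 4.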

[8] = Pharmacokinetic parameter AUC was evaluated when a dose of 30 mg/kg is administered orally; format: ADME, organism-based; set-up: dose 30 mg/kg, route oral; settings: rat, in vivo, po; in short: as §3
[9] = Time of maximum concentration of the drug when administered orally a dose of 1 mg/kg to a fasting rat; format: ADME, organism-based; set-up: dose 1 mg/kg, route oral; settings: in vivo, po; in short: as §4
[10] = Time of maximum concentration of the drug when administered orally a dose of 30 mg/kg; format: ADME, organism-based; set-up: dose 30 mg/kg, route oral; settings: rat, in vivo, po; in short: as §4
[11] = Pharmacokinetic parameter AUC was evaluated when a dose of 3 mg/kg is administered orally; format: ADME, organism-based; set-up: dose 3 mg/kg, route oral; settings: rat, in vivo, po
[12] = Half life after administering intravenously a dose of 3 mg/kg; settings: rat, in vivo, iv
[13] = Half life after administering orally a dose of 30 mg/kg; format: ADME, organism-based; set-up: dose 30 mg/kg, route oral; settings: rat, in vivo, po; in short: as §4
[14] = Bioavailability was evaluated when a dose of 3 mg/kg was administered orally; format: ADME, organism-based; settings: rat, in vivo, po; in short: as §3
[15] = Half life after administering orally a dose of 3 mg/kg; format: ADME, organism-based; set-up: dose 3 mg/kg, route oral; settings: rat, in vivo, po; in short: as §4
[16] = Maximum concentration of […] drug in plasma recorded in the period of 0-24 hr after administering orally a dose of 30 mg/kg; format: ADME, organism-based; set-up: dose 30 mg/kg, route oral; settings: rat, po; in short: as §4
[17] = Half life after the administered orally a dose of 1 mg/kg to a fasting rat; format: ADME, organism-based; set-up: dose 1 mg/kg, route oral; settings: in vivo, po; in short: as §4
[18] = Half life after administering orally a dose of 3 mg/kg to a fasting rat; format: ADME, organism-based; set-up: dose 3 mg/kg, route oral; settings: in vivo, po; in short: as §4
[19] = Pharmacokinetic parameter AUC was evaluated when a dose of 1 mg/kg is administered orally to a fasting rat; format: ADME, organism-based; set-up: dose 1 mg/kg, route oral; settings: in vivo, po; in short: as §3
[20] = Time of maximum concentration of the drug when administered orally a dose of 3 mg/kg to a fasting rat; format: ADME, organism-based; set-up: dose 3 mg/kg, route oral; settings: in vivo, po; in short: as §4
[21] = Bioavailability was evaluated when a dose of 3 mg/kg was administered orally to a fasting rat; format: ADME, organism-based; settings: in vivo, po; in short: as §3
[22] = Maximum concentration of […] drug in plasma recorded in the period of 0-24 hr after administering orally a dose of 3 mg/kg; format: ADME, organism-based; set-up: dose 3 mg/kg, route oral; settings: rat, po; in short: as §4
[23] = Pharmacokinetic parameter AUC was evaluated when a dose of 3 mg/kg is administered orally to a fasting rat; format: ADME, organism-based; set-up: dose 3 mg/kg, route oral; settings: in vivo, po
[24] = Maximum concentration of […] drug in plasma recorded in the period of 0-24 hr after administering orally a dose of 10 mg/kg to a fasting rat; format: ADME, organism-based; set-up: dose 10 mg/kg, route oral; settings: po; in short: as §4
[25] = Maximum concentration of […] drug in plasma recorded in the period of 0-24 hr after administering orally a dose of 1 mg/kg to a fasting rat; format: ADME, organism-based; set-up: dose 1 mg/kg, route oral; settings: po; in short: as §4
[26] = Time of maximum concentration of the drug when administered orally a dose of 10 mg/kg to a fasting rat; format: ADME, organism-based; set-up: dose 10 mg/kg, route oral; settings: in vivo, po; in short: as §4
[27] = Pharmacokinetic parameter AUC was evaluated intravenous administration of 3 mg/kg; format: ADME, organism-based; set-up: dose 3 mg/kg, route intravenous; settings: rat, in vivo; in short: as §3
[28] = Half life after administering orally a dose of 10 mg/kg to a fasting rat; format: ADME, organism-based; set-up: dose 10 mg/kg, route oral; settings: in vivo, po; in short: as §4
[29] = Time of maximum concentration of the drug when administered orally at dose of 3 mg/kg; format: ADME, organism-based; set-up: dose 3 mg/kg, route oral; settings: rat, in vivo, po; in short: as §4

CCCCc1nnc(C(=O)[C@@H](NC(=O)Cn2c(-c3ccc(F)cc3)ncc(N)c2=O)C(C)C)o1
inhibition in vivo at 30 mg/kg (Cricetinae gen. sp. [1]): 63%

CC(C)[C@H](NC(=O)Cn1c(-c2ccc(F)cc2)nccc1=O)C(=O)c1nnc(C(C)(C)C)o1
ED50 (Cricetinae gen. sp. [2]): 6.8 mg/kg

CC(C)[C@H](NC(=O)Cn1c(-c2ccc(F)cc2)nccc1=O)C(=O)c1nnc(C2(C)CC2)o1
ED50 (Cricetinae gen. sp. [2]): 5.5 mg/kg

CC(C)OC(=O)N1c2ccccc2C[C@H]1C(=O)N[C@H](C(=O)c1nnc(C(C)(C)C)o1)C(C)C
pKi (Neutrophil elastase): 6.94

CC(C)[C@H](NC(=O)[C@@H]1Cc2ccccc2N1C(=O)[C@@H](NC(=O)c1cccnc1)C(C)C)C(=O)c1nnc(C(C)(C)C)o1
pKi (Neutrophil elastase): 8.29
inhibition in vivo at 30 mg/kg (Cricetinae gen. sp. [1]): 36%

CC(C)[C@H](NC(=O)Cn1c(-c2ccccc2)ncc(N)c1=O)C(=O)c1nnc(C(C)(C)C)o1
solubility [3]: > 2000 µg/mL
solubility [4]: 310 µg/mL (≈ 685 µM)
solubility [5]: 1010 µg/mL (≈ 2230 µM)

CC(C)[C@H](NC(=O)Cn1c(-c2ccc(F)cc2)ncc(N)c1=O)C(=O)c1nnc(-c2cccnc2)o1
inhibition in vivo at 30 mg/kg (Cricetinae gen. sp. [1]): 0%

CC(C)[C@H](NC(=O)CN1C(=O)N[C@H](C(C)C)C1=O)C(=O)c1nnc(C(C)(C)C)o1
inhibition in vivo at 30 mg/kg (Cricetinae gen. sp. [1]): 0%

CC(C)[C@H](NC(=O)CN1C(=O)CN=C(c2ccc(Cl)cc2)c2ccccc21)C(=O)c1nnc(C(C)(C)C)o1
pKi (Neutrophil elastase): 7.24
inhibition in vivo at 30 mg/kg (Cricetinae gen. sp. [1]): 22%

CC(C)[C@H](NC(=O)CN1C(=O)N[C@H](Cc2c[nH]c3ccccc23)C1=O)C(=O)c1nnc(C(C)(C)C)o1
inhibition in vivo at 30 mg/kg (Cricetinae gen. sp. [1]): 22%

Cc1nnc(C(=O)[C@@H](NC(=O)Cn2c(-c3ccc(F)cc3)ncc(N)c2=O)C(C)C)o1
inhibition in vivo at 30 mg/kg (Cricetinae gen. sp. [1]): 47%

CC(C)[C@H](NC(=O)Cn1c(-c2cccnc2)ncc(N)c1=O)C(=O)c1nnc(C(C)(C)C)o1
inhibition in vivo at 30 mg/kg (Cricetinae gen. sp. [1]): 6%

CC(C)C(NC(=O)Cn1c(-c2ccccc2)ncc(N)c1=O)C(=O)c1nnc(C(C)(C)C)o1 (stereo unspecified)
AUC [6]: 2130 ng·h/mL
Cmax [7]: 257 ng/mL
AUC [8]: 3050 ng·h/mL
Tmax [9]: 0.31 h
Tmax [10]: 0.44 h
AUC [11]: 760 ng·h/mL
half-life [12]: 3 h
half-life [13]: 8.7 h
bioavailability [14]: 39.4%
half-life [15]: 5 h
Cmax [16]: 527 ng/mL
half-life [17]: 5.1 h
half-life [18]: 4.5 h
AUC [19]: 230 ng·h/mL
Tmax [20]: 0.63 h
bioavailability [21]: 50.5%
Cmax [22]: 174 ng/mL
ED50 (Cricetinae gen. sp. [2]): 5.1 mg/kg
AUC [23]: 976 ng·h/mL
Cmax [24]: 351 ng/mL
Cmax [25]: 115 ng/mL
Tmax [26]: 0.31 h
AUC [27]: 1930 ng·h/mL
half-life [28]: 7.4 h
Tmax [29]: 1.1 h

CC(C)OC(=O)N1Cc2ccccc2C[C@H]1C(=O)N[C@H](C(=O)c1nnc(C(C)(C)C)o1)C(C)C
pKi (Neutrophil elastase): 6.14
inhibition in vivo at 30 mg/kg (Cricetinae gen. sp. [1]): 0%

CC(C)C(NC(=O)Cn1c(-c2ccc(F)cc2)ncc(N)c1=O)C(=O)c1nnc(C(C)(C)C)o1 (stereo unspecified)
ED50 (Cricetinae gen. sp. [2]): 10 mg/kg

CC(C)[C@H](NC(=O)[C@@H]1Cc2ccccc2CN1C(=O)[C@@H](NC(=O)c1cccnc1)C(C)C)C(=O)c1nnc(C(C)(C)C)o1
pKi (Neutrophil elastase): 8.78
ED50 (Cricetinae gen. sp. [2]): 14.2 mg/kg
